Here are results for 2 compounds from ChEMBL document CHEMBL4257465, “Strigolactones: a plant phytohormone as novel anti-inflammatory agents” (Medchemcomm, 2018).

SMILES strings stand for the structures.

In data set [1] the test system is RAW264.7. The data set is described as follows: Antiinflammatory activity in LPS-induced mouse RAW264.7 cells assessed as TNFalpha levels at 5 uM pretreated for 2 hrs followed by LPS stimulation and measured after 6 hrs by ELISA (reference value: 4377.1 +/- 318.6 pg/ml). Type of data set: functional. In outline: (§1)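 RAW264.7 murine macrophages (DMEM, 10% serum, 37 °C, 5% CO2) seeded at 5 × 10^5 cells per well, pretreated 2 h with compound at 10, 5, 2.5 or 1.25 μM (DMSO 0.1% v/v), then LPS (E. coli 0127:B8) 100 ng mL−1 added. Supernatant TNF-α or IL-6 read by mouse ELISA kit after 6, 12 and 24 h. Mean ± SD, n = 3, three independent experiments.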
On the technique in general: ELISA stands for enzyme-linked immunosorbent assay.

Data set [2] relates to RAW264.7. Put plainly: Antiinflammatory activity in LPS-induced mouse RAW264.7 cells assessed as TNFalpha levels at 10 uM pretreated for 2 hrs followed by LPS stimulation and measured after 12 hrs by ELISA (reference value: 5313.7 +/- 420.9 pg/ml). The format is functional. In outline:
as §1

Data set [3] has as its target Mitogen-activated protein kinase 1 and 3 (ERK2 and ERK1) (Mus musculus) (UniProt P63085+Q63844). Put plainly: Inhibition of LPS-induced ERK1/2 phosphorylation in mouse RAW264.7 cells after 4 hrs by Western blot analysis. Type of data set: cell-based. In outline: (§2)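 RAW264.7 cells at 2 × 10^6 per well given fresh medium with compound (10, 5, 2.5, 1.25 μM) plus LPS 500 ng mL−1 for 4 h. Lysed in IP buffer with 1 mM PMSF, protein by BCA. Run on 12.5% SDS-PAGE and blotted. Phospho and total ERK1/2 (Thr202/Tyr204), p38 (Thr180/Tyr182), IκBα (Ser32/36) and NF-κB p65 detected by ECL. Mean ± SD, n = 3.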
In general terms: In western blotting, separated proteins are transferred to a membrane and probed.

The subject of data set [4] is RAW264.7. Put plainly: Antiinflammatory activity in LPS-induced mouse RAW264.7 cells assessed as TNFalpha levels at 2.5 uM pretreated for 2 hrs followed by LPS stimulation and measured after 24 hrs by ELISA (reference value: 9653.7 +/- 377.3 pg/ml). Type of data set: functional. The gist of the method: as §1
The test system of data set [5] is RAW264.7. Put plainly: Antiinflammatory activity in LPS-induced mouse RAW264.7 cells assessed as TNFalpha levels at 5 uM pretreated for 2 hrs followed by LPS stimulation and measured after 24 hrs by ELISA (reference value: 9653.7 +/- 377.3 pg/ml). Type of data set: functional. In outline:
as §1

Data set [6] deals with RAW264.7. The data set is described as follows: Antiinflammatory activity in mouse RAW264.7 cells assessed as inhibition of LPS-induced NO production pretreated for 2 hrs followed by LPS stimulation measured after 24 hrs by Griess assay. The format is functional, cell-based. The gist of the method: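 RAW264.7 murine macrophages (DMEM, 10% serum, 37 °C, 5% CO2) seeded at 5 × 10^4 cells/well and cultured 18 h. Compounds tested at 1–100 μM (DMSO 0.1% v/v), with LPS (E. coli 0127:B8) at 100 ng mL−1. Supernatant nitrite read with Griess reagent (10 min, room temperature, OD540).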
On the technique in general: The Griess reaction detects nitrite, a stable product of nitric oxide.

Data set [7] has as its system RAW264.7. The data set is described as follows: Antiinflammatory activity in LPS-induced mouse RAW264.7 cells assessed as IL-6 levels at 10 uM pretreated for 2 hrs followed by LPS stimulation and measured after 24 hrs by ELISA (reference value: 1966.6 +/- 102.3 pg/ml). Type of data set: functional. The gist of the method:
as §1

The test system of data set [8] is RAW264.7. Put plainly: Antiinflammatory activity in LPS-induced mouse RAW264.7 cells assessed as IL-6 levels at 10 uM pretreated for 2 hrs followed by LPS stimulation and measured after 6 hrs by ELISA (reference value: 472.3 +/- 25.8 pg/ml). Type of data set: functional. The gist of the method: as §1
The subject of data set [9] is RAW264.7. Put plainly: Antiinflammatory activity in LPS-induced mouse RAW264.7 cells assessed as TNFalpha levels at 1.25 uM pretreated for 2 hrs followed by LPS stimulation and measured after 12 hrs by ELISA (reference value: 5313.7 +/- 420.9 pg/ml). The format is functional.
Data set [10] has as its target MAP kinase p38 (Mus musculus) (UniProt P47811+O08911+Q9WUI1+Q9Z1B7). Put plainly: Inhibition of LPS-induced p38 MAPK phosphorylation in mouse RAW264.7 cells after 4 hrs by Western blot analysis. Type of data set: cell-based. In outline:
as §2

For data set [11], the system named is RAW264.7. The data set is described as follows: Antiinflammatory activity in LPS-induced mouse RAW264.7 cells assessed as TNFalpha levels at 2.5 uM pretreated for 2 hrs followed by LPS stimulation and measured after 6 hrs by ELISA (reference value: 4377.1 +/- 318.6 pg/ml). The format is functional. In outline: as §1
Data set [12] has as its target T1, NF-kappa-B inhibitor alpha (Mus musculus) (UniProt Q9Z1E3).
T1 sequence (whole entry): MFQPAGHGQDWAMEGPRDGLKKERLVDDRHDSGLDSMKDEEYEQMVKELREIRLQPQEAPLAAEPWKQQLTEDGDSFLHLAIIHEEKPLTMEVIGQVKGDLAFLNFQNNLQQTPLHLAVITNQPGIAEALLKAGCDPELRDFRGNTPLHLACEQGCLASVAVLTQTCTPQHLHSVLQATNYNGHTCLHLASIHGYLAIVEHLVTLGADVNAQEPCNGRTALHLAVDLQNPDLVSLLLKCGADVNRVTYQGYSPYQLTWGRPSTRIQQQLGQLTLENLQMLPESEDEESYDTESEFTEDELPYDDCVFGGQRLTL
The data set is described as follows: Inhibition of LPS-induced IkappaBalpha phosphorylation in mouse RAW264.7 cells after 4 hrs by Western blot analysis. The format is cell-based. The gist of the method: as §2

Data set [13] has as its system RAW264.7. Put plainly: Antiinflammatory activity in LPS-induced mouse RAW264.7 cells assessed as IL-6 levels at 2.5 uM pretreated for 2 hrs followed by LPS stimulation and measured after 24 hrs by ELISA (reference value: 1966.6 +/- 102.3 pg/ml). Type of data set: functional. In outline:
as §1

The nature of data set [14]: Cytotoxicity against mouse RAW264.7 cells assessed as cell viability at 10 uM after 48 hrs by MTT assay (reference value: 100%). Type of data set: cell-based. Particulars: read-out: Activity. The gist of the method:
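RAW264.7 cells seeded at 4 × 10^3 per well, cultured overnight, exposed to compound (DMSO 0.1% v/v) for 48 h. MTT 0.5 mg mL−1 added for 4 h at 37 °C, formazan dissolved in DMSO, OD570 read. Viability relative to medium-only cells set as 100%. Mean ± SD (n = 5), three independent experiments.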

Data set [15] has as its system RAW264.7. The data set is described as follows: Antiinflammatory activity in LPS-induced mouse RAW264.7 cells assessed as IL-6 levels at 1.25 uM pretreated for 2 hrs followed by LPS stimulation and measured after 6 hrs by ELISA (reference value: 472.3 +/- 25.8 pg/ml). Type of data set: functional. The gist of the method: as §1
Data set [16] concerns RAW264.7. The data set is described as follows: Antiinflammatory activity in LPS-induced mouse RAW264.7 cells assessed as IL-6 levels at 5 uM pretreated for 2 hrs followed by LPS stimulation and measured after 12 hrs by ELISA (reference value: 1394 +/- 62.6 pg/ml). Type of data set: functional. In outline:
as §1

For data set [17], the system named is RAW264.7. Put plainly: Antiinflammatory activity in LPS-induced mouse RAW264.7 cells assessed as TNFalpha levels at 2.5 uM pretreated for 2 hrs followed by LPS stimulation and measured after 12 hrs by ELISA (reference value: 5313.7 +/- 420.9 pg/ml). The format is functional.
The subject of data set [18] is RAW264.7. The data set is described as follows: Antiinflammatory activity in LPS-induced mouse RAW264.7 cells assessed as TNFalpha levels at 10 uM pretreated for 2 hrs followed by LPS stimulation and measured after 24 hrs by ELISA (reference value: 9653.7 +/- 377.3 pg/ml). The format is functional. The gist of the method: as §1

Sequence of Mitogen-activated protein kinase 1 and 3 (ERK2 and ERK1) (Mus musculus) (P63085 whole entry, looked up): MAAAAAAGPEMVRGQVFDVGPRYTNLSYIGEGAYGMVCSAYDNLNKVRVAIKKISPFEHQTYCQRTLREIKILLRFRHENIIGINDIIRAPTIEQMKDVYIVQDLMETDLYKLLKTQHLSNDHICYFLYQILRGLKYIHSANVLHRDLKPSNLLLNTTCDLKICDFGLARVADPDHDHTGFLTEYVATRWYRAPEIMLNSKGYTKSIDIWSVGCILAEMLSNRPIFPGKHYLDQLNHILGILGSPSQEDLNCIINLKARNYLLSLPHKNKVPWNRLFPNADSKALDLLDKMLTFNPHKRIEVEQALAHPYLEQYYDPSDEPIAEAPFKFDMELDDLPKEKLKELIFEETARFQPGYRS
Sequence of Mitogen-activated protein kinase 1 and 3 (ERK2 and ERK1) (Mus musculus) (Q63844 whole entry, looked up): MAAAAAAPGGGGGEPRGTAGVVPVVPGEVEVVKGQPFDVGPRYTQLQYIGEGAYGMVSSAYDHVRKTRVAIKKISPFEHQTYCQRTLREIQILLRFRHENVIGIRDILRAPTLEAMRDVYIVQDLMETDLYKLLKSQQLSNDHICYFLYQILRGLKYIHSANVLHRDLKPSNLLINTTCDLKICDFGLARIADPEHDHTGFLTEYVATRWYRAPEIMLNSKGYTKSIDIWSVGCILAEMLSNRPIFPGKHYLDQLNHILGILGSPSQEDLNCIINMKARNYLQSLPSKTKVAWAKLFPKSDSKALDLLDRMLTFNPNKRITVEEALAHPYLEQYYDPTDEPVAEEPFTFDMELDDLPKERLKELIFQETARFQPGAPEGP

With `CC1=C[C@@H](O/C=C2/C(=O)O[C@H]3c4ccccc4C[C@@H]23)OC1=O`, the Activity in the data set with RAW264.7 [1] is 4209.3 pg/mL; in the data set with RAW264.7 [2], 4721.3 pg/mL; with RAW264.7 [4], 9444.5 pg/mL; with RAW264.7 [5] it was 9318.5 pg/mL; in the data set with RAW264.7 [7], 1061.3 pg/mL; in the data set with RAW264.7 [8], 340.6 pg/mL. Further, the Activity amounted to 5319.6 pg/mL in the data set with RAW264.7 [9]; 4307.9 pg/mL in the data set on RAW264.7 [11]; 1787.6 pg/mL with RAW264.7 [13]; 470.1 pg/mL in the data set on RAW264.7 [15]; 1177 pg/mL with RAW264.7 [16]; 5212.4 pg/mL in the data set on RAW264.7 [17]. In addition, in the data set on RAW264.7 [18], the Activity is 8796.7 pg/mL. The inhibition entry in data set [3], in data set [10] and in data set [12] was “Dose-dependent effect” each time. The IC50 with RAW264.7 [6] came to 3.51 µM. In [14], the viability at 48 h, 10 µM worked out at 99.2%.

With `CC1=C[C@H](O/C=C2/C(=O)O[C@@H]3c4ccccc4C[C@H]23)OC1=O`, the Activity in the data set with RAW264.7 [1] amounted to 4140.7 pg/mL; in the data set with RAW264.7 [2], 4685.5 pg/mL; in the data set on RAW264.7 [4], 9397.7 pg/mL; in the data set on RAW264.7 [5], 9085.5 pg/mL; in the data set on RAW264.7 [7] it was 1002.2 pg/mL; in the data set on RAW264.7 [8], 302.3 pg/mL. For the same compound, the Activity turned out to be 5303.7 pg/mL in the data set on RAW264.7 [9]; 4276.9 pg/mL with RAW264.7 [11]; 1729.3 pg/mL in the data set with RAW264.7 [13]; 461.2 pg/mL in the data set with RAW264.7 [15]; 1090.7 pg/mL in the data set on RAW264.7 [16]; 5186.9 pg/mL with RAW264.7 [17]. The Activity with RAW264.7 [18] worked out at 8660.7 pg/mL. Further, the inhibition result in data set [3], in data set [10] and in data set [12] was “Dose-dependent effect” each time. The IC50 in the data set with RAW264.7 [6] was 3.14 µM. In addition, in [14], the viability at 48 h, 10 µM was 100%.

As usually defined, the IC50 is the midpoint of a concentration-inhibition curve.
